Assay outcomes from PubChem.
Hits are enriched below; roughly 1.4% of the tested compounds scored in any of these assays.
APJ agonist – activates the human apelin receptor APJ; P35414; activation, % at 20 µM; CHO-K1 APJ PathHunter beta-arrestin, luminescence; 0% DMSO wells, 100% apelin; 330,000 tested, 0.11% active;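 active = activation more than six SD over the plate average, tested at 20 µM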
Target sequence (P35414 whole entry, looked up): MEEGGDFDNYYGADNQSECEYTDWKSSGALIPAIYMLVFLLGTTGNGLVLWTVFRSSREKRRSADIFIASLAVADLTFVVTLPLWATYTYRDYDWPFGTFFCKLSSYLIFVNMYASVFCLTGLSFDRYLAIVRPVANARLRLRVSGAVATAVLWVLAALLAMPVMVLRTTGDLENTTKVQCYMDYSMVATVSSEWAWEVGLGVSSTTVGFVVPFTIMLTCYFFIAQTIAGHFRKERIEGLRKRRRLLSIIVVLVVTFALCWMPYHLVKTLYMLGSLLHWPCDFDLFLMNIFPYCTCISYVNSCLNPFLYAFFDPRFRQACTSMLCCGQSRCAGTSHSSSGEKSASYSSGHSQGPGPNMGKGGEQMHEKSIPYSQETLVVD
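Assay system: engineered CHO-K1 APJ arrestin reporter cells; Amount: 1000 CHO-K1 reporter cells seeded per well; Dosing: one dose, 20 µM compound, 1% DMSO; Times: compound stimulation 90 min at 25 °C, detection 60 min; Measured by: luminescent beta-gal fragment complementation, chemiluminescent substrate; Read-out: APJ–arrestin association signal; Controls: DMSO vs Apelin-13 10 nM.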
CXCR6 block – CXCR6 (human) receptor inhibition. O00574. CHO-K1 PathHunter CXCR6 beta-arrestin, luminescence. inhibition, % at 20 µM. 360,000 tested, 0.36% active. AID 602244; in the data active = inhibition above about 34%, passing the limit was not always enough;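 note: antagonist mode with CXCL16 agonist at 10 nM final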
APOBEC3A inh – blocks human APOBEC3A ssDNA deamination | inhibition, % at 20 µM | P31941 | recombinant A3A, FAM/TAMRA ssDNA deamination fluorescence | 330,000 tested, 0.41% active;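 active = at least 40% inhibition at 20 µM here, with at most 30% in a related deaminase screen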
Target sequence (P31941 whole entry, looked up): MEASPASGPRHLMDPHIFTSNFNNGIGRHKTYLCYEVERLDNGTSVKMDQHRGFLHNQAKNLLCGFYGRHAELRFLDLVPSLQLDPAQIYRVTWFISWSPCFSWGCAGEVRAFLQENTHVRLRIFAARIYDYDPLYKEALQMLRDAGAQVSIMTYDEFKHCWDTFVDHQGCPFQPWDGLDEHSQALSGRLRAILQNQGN
CCR6 antag – CCR6 (human) receptor antagonism | P51684 | CHO-K1 CCR6 PathHunter beta-arrestin, luminescence, CCL20-stimulated | inhibition, % at 20 µM | 340,000 tested, 0.49% active | AID 493098;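 active = compounds whose inhibition of the agonist-driven luminescence signal at 20 µM reaches about 50%, limit read from the data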;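 note: cells stimulated with CCL20 at 14 nM final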
APOBEC3G inh – APOBEC3G (human) deaminase inhibition. Q9HC16. recombinant A3G, ssDNA deamination FAM/TAMRA fluorescence. inhibition, % at 20 µM. 330,000 tested, 0.28% active. AID 493012;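 active = inhibition of at least 40% at 20 µM, with no more than 30% in the related APOBEC3A deaminase screen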
APJ antagonist – blocks the human apelin receptor APJ; 330,000 tested, 0.32% active; CHO-K1 APJ beta-arrestin complementation, luminescence; AID 2521; inhibition, % at 20 µM;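 active = inhibition above about 40% at 20 µM, limit read from the data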;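 note: cells challenged with 10 nM apelin-13 agonist together with compound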
A3G conf – confirmation of human APOBEC3G DNA deaminase inhibitors; 890 tested, 72% active; recombinant A3G ssDNA deaminase, UDG/FAM-TAMRA fluorescence; shares compounds with APOBEC3G inh; AID 493152; inhibition, % at 20 µM;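 active = inhibition reaching a set limit in any replicate at 20 µM, the limit being 80% of the first screen's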
UDG A3G counter – inhibits E. coli UDG, flagging false APOBEC3G inhibitors; 710 tested, under 10 active; inhibition, % at 20 µM; AID 504715; UDG counterscreen, FAM/TAMRA oligo fluorescence; shares compounds with APOBEC3G inh;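 active = compounds giving 40% or more inhibition at 20 µM in any one of the three replicates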;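 note: inhibitors lower the FAM signal released by uracil excision and alkaline cleavage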
Large screens that a line does not name were inactive (follow-up assays come after a bar, where shown).

O=C(O)COc1ccccc1/C=N/NC(=O)Cc1csc(Nc2cccc(C(F)(F)F)c2)n1	APOBEC3G inh 55 | A3G conf inactive | UDG A3G counter inactive
CC(C)Cn1c(-c2ccco2)n[nH]c1=S	APOBEC3G inh 46.3 | A3G conf inactive
Clc1ccc(N=c2ssnc2Cl)nc1	none
Cc1ccc(C(=O)Nc2cc([N+](=O)[O-])ccc2C)cc1	none
CCSC1=NC2(CCCCC2)Nc2sc3c(c21)CCCC3	APOBEC3G inh 59.5 | A3G conf 39.5
Clc1ccccc1-c1nnc2sc(CCc3ccccc3)nn12	APOBEC3G inh 63 | A3G conf 51 | UDG A3G counter inactive
Cc1ccc(-n2ncc3c(=O)n(CC(=O)N(C(C)C)C(C)C)cnc32)cc1	none
C=C(C)C(=O)Nc1cccc(C2=NOC3(C2)C[C@H](C(N)=O)N(C(=O)CC)C3)c1 (stereo partly specified)	APOBEC3G inh 87.7 | A3G conf 92.2
C=C(C)C(=O)Nc1cccc(C2=NOC3(C2)C[C@H](C(N)=O)N(C(=O)c2ccccc2C(=O)c2ccccc2)C3)c1 (stereo partly specified)	APOBEC3G inh 82.9 | A3G conf 87.7 | UDG A3G counter inactive
O=C(CN1CCN(Cc2ccc(Cl)cc2)CC1)N/N=C/c1ccccc1F	none
Cc1ccc(-n2c(N)c(C(N)=O)sc2=S)cc1	APOBEC3G inh 58 | A3G conf 58 | UDG A3G counter inactive
COc1ccc2c(c1)c(=O)oc1cc(OCC(=O)N3CCCC(C)C3)ccc12 (stereo unspecified)	none
C=C(C)C(=O)Nc1cccc(C2=NOC3(C2)C[C@H](C(N)=O)N(C(=O)CC#N)C3)c1 (stereo partly specified)	APOBEC3G inh 74.2 (no result: CXCR6 block) | A3G conf 73.2
O=C1c2ccccc2C(=O)N1CC(O)COCc1ccccc1 (stereo unspecified)	none
CCCCCCCCCCOC(=O)Cn1c(COc2ccccc2)[n+](C)c2ccccc21	none
CCOc1ccc(NC(=O)CN(C)CC(=O)Nc2cc(Cl)ccc2C#N)cc1OCC	APOBEC3G inh 90.6 | A3G conf inactive
Cn1c(-c2sccc2OCc2ccccc2)n[nH]c1=S	APOBEC3G inh 45 | A3G conf 78 | UDG A3G counter inactive
CCOc1ccc(CCNC(=O)c2cnc(C)cn2)cc1OCC	none
CCc1ccc(-n2c(C)n[nH]c2=S)cc1	APOBEC3G inh 56.4 | A3G conf 61.3 | UDG A3G counter inactive
COc1ccccc1/C=C/C=N/n1c(-c2ccccn2)n[nH]c1=S	APOBEC3G inh 45 | A3G conf 88 | UDG A3G counter inactive
Nc1ccccc1SSc1ccccc1N	APOBEC3G inh 82 | A3G conf 63 | UDG A3G counter inactive
N#Cc1cccc(N=c2ssnc2Cl)c1	APOBEC3G inh 74 (no result: CXCR6 block) | A3G conf 88 | UDG A3G counter inactive
O=C(Cn1c(=O)c2cccn2c2cccnc21)N1CCN(c2ccccc2F)CC1	none
COc1cc(/C=N/n2c(-c3cc(C)[nH]n3)n[nH]c2=S)cc(OC)c1OC	APOBEC3G inh 47 | A3G conf 76 | UDG A3G counter inactive
N#CC(C#N)=Cc1cccn1-c1ccc(C(=O)O)cc1	none
S=c1[nH]nc(-c2ccco2)n1Cc1ccccc1	APOBEC3G inh 50.8 | A3G conf 72.7 | UDG A3G counter inactive
COc1ccc(CN2CCNC(=O)C2CC(=O)N(C)CC2CCOCC2)cc1C (stereo unspecified)	none
Cc1cc(Cl)ccc1OC(C)C(=O)OCC(=O)c1ccc[nH]1 (stereo unspecified)	none
O=C(c1ccc(-c2ccccc2)cc1)c1ccc([N+](=O)[O-])cc1	none (no result: CXCR6 block, CCR6 antag)
CCCCn1c(-c2ccco2)n[nH]c1=S	APOBEC3G inh 63.1 | A3G conf 65.6 | UDG A3G counter inactive
O=[N+]([O-])c1ccc(S(=O)(=O)Nc2nnc(C(F)(F)F)s2)cc1	none
CC(C)n1cc(CN2CCC(n3nccc3NC(=O)Cc3ccccc3)CC2)cn1	APOBEC3G inh 71 | A3G conf inactive
COc1ccccc1/C=C/C=N/n1c(-c2ccncc2)n[nH]c1=S	APOBEC3G inh 47 | A3G conf 80 | UDG A3G counter inactive
O=C(CCNC(=O)c1ccccc1)Nc1ccc(S(=O)(=O)Nc2ncccn2)cc1	none
CCc1ccc(NC(=O)CSc2nc(=O)n(CCCN(C)C)c3c2CCC3)cc1	APOBEC3G inh 65.0 | A3G conf inactive | UDG A3G counter inactive
CCOc1ccc(N(Cc2ccccc2F)C2=NC3CS(=O)(=O)CC3S2)cc1 (stereo unspecified)	none
CCOC(=O)C1=C(C)NC2=C(C(=O)CCC2)C1c1cccs1 (stereo unspecified)	none
CCOc1ccc(CCNC(=O)COC(=O)c2[nH]c(C)c(C(C)=O)c2C)cc1OCC	none (no result: APJ agonist, APOBEC3A inh, CCR6 antag, APOBEC3G inh, APJ antagonist)
COc1ccc(CN2CCNC(=O)C2CC(=O)N(Cc2nccn2C)C(C)C)c(OC)c1 (stereo unspecified)	APOBEC3G inh 43 | A3G conf 16 | UDG A3G counter inactive
O=C(c1ccc(Br)s1)N1CCCC1	none
O=C(CCN1C(=O)/C(=C/c2ccc(Cl)cc2)SC1=S)Nc1ccc(C(=O)O)cc1	APOBEC3G inh 40.1 | A3G conf inactive | UDG A3G counter inactive
O=C(/C=C/c1cc[n+](CC(=O)c2ccc3cccc4c3c2CC4)cc1)c1ccc2cccc3c2c1CC3	APOBEC3G inh 54.5 | A3G conf 54.8
COc1ccc(N(C(=O)c2snc(C(N)=O)c2N)C(CC(C)C)C(=O)NCC2CCCO2)cc1 (stereo unspecified)	none
Cc1cc(-c2nsc(=O)o2)c(S(C)(=O)=O)s1	APOBEC3G inh 66 | A3G conf 69
Cc1cccc(Cc2cnc(N3C(=N)SC(c4ccccc4)C3=O)s2)c1 (stereo unspecified)	none
Clc1ccc(Cl)c(-c2nn3c(COc4ccccc4)nnc3s2)c1	APOBEC3G inh 45.9 | A3G conf 51.0 | UDG A3G counter inactive
COc1cc(N=c2ssnc2Cl)cc(OC)c1	APOBEC3G inh 65 | A3G conf 65
Cc1ccc(S(=O)(=O)N/N=C\c2cc([N+](=O)[O-])ccc2Cl)cc1	none
CC(=O)Nc1sc(N)nc1-c1ccccc1	none
c1ccc(CCc2nn3c(Cn4cnc5ccccc54)nnc3s2)cc1	APOBEC3G inh 49 | A3G conf 21 | UDG A3G counter inactive
COc1cccc(Nc2n[nH]c(=S)s2)c1	APOBEC3G inh 58.3 | A3G conf 62.6 | UDG A3G counter inactive
CCOC(=O)N1CCN(C(=O)c2cccn3c(=O)c4cc(Cl)ccc4nc23)CC1	none
CCc1nc2c(OCCC3CCCCC3)cccn2c1N(C)C(=O)C1CC1	none (no result: APJ agonist, APOBEC3A inh, CCR6 antag, APOBEC3G inh, APJ antagonist)
O=C(NCCCNC(=O)c1c(Cl)cccc1Cl)c1c(Cl)cccc1Cl	none
Cc1nc(N)nc(C)c1Cc1ccccc1	none
Cc1nc(-c2ccccc2)sc1-c1n[nH]c(=S)n1C	APOBEC3G inh 43 | A3G conf 76 | UDG A3G counter inactive
CC1CCCCC1NC(=O)CNC(=O)c1ccco1 (stereo unspecified)	none
